This excerpt belongs to a sample that is enriched for hits.
HSF1 activator: increases HSF-1 driven luciferase reporter signal; NIH3T3-HGL HSF-1 luciferase reporter, MG132, 8 h; 100% = twice DMSO control signal; activation, % at 9 µM; 300,000 tested, 1.7% active; AID 504408;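 active means mean replicate activation of at least 50% with a set share of replicates each reaching 50%; inconclusive means only one of those two conditions met; inactive means mean below 50% and too few replicates reaching it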;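 further: 0% = median of the neutral control wells and 100% = twice that signal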
HSF1 inhib: HSF1 inhibition; NIH3T3-HGL HSE-luciferase, MG132-induced, luminescence 8 h; active compounds read low; activity change, negative = inhibition, % at 7.5 µM (by protocol); 300,000 tested, 0.77% active; AID 2098;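 active means more than half of replicate wells show activity change below -50%, luminescence cut by over half; inconclusive means some wells, but at most half, below -50%; inactive means no replicate well below -50%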;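 further: luciferase reports HSF-1 transcriptional activity via heat shock element; 0% = median of DMSO wells and -100% = zero luminescence signal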
L major viab: inhibitors of Leishmania major promastigote growth; 200,000 tested, 9% active; inhibition, % at 10 µM; Leishmania major promastigotes, resazurin fluorescence viability; in the data active means inhibition above about 50%;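 further: promastigotes grown with compound for 44 hours at 28 °C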
T cruzi inh: T. cruzi replication inhibition. T. cruzi beta-gal in NIH3T3, luminescence, 90 h. inhibition, % (test concentration not listed). 300,000 tested, 1.4% active. AID 1885;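 active means mean inhibition across valid replicates above about 55%, limit read from the data; inconclusive means mean below that limit but half or more replicates reach it; inactive means mean below it, under half of replicates reach it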;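 further: signal also drops with host cell toxicity which is not excluded here; 0% = plate median of DMSO wells and 100% = zero luminescence signal; higher percent means less beta-gal luminescence so fewer parasites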
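assay system = mouse NIH/3T3 fibroblasts infected with β-gal-expressing T. cruzi Tulahuen C4 | input = 5,000 NIH/3T3 host cells per well | buffer or medium = DMEM plus 2% FBS | timing = 3 h host attachment, then at least 90 h co-culture | measured by = GalScreen luminescence, 60 min | evaluation = luminescence reflecting intracellular parasite burden, expressed as percent inhibition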
Hsp70 activator: transcriptional activators of Hsp70; HeLa Hsp70 promoter luciferase reporter, luminescence; scaled: vehicle 0, proteasome-inhibitor control 100%; activation, % at 10 µM; 200,000 tested, 0.04% active; AID 1203;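 active means activation above the mean across all tested compounds plus 3 SD, cutoff set per campaign, cut at about 5.5% in these data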;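 further: 100% = MG132 at 30 µM as the positive control and 0% = DMSO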
Starred values were filed as active, the others as inactive; ? = inconclusive; . = not tested or not shown.

SMILES	HSF1 activator	HSF1 inhib	L major viab	T cruzi inh	Hsp70 activator
CC1(C)C(=O)Nc2ccccc2N1C(=O)Cn1ncc(Cl)c(Cl)c1=O	54*	29	.	55*	.
CN(C)S(=O)(=O)c1ccc(N2CCCC2)c(C(=O)N2CCN(c3ccc([N+](=O)[O-])cc3)CC2)c1	7	9	26	19	0
O=C(CCCn1c(=O)c2ccccc2n(CC(=O)N2CCN(c3ccccc3)CC2)c1=O)NCc1ccco1	-10	-1	8	6	0
CC1Cc2ccccc2N1S(=O)(=O)c1cccc(C(=O)NCCCO)c1 (centres undefined)	11	2	6	1	0
COc1ccc(-n2c(SCc3ccc([N+](=O)[O-])cc3)nnc2-c2ccccc2)cc1	39	25	15	38	0
Cc1cccc(C)c1NC(=O)c1cccc(N2C(=O)C3CCC(C)CC3C2=O)c1 (centres undefined)	-16	-2	.	-7	.
Cc1cc(C)c(C#N)c(SCc2ccccc2[N+](=O)[O-])n1	25	6	-1	-7	0
COc1cc(OC)cc(C(=O)NNC(=S)NCc2ccco2)c1	31	12	-2	-2	0
O=C(NC(=S)Nc1ccccc1O)c1ccc(Cl)cc1Cl	76*	57	-2	-1	0
Cc1ccc(OCC(=O)N2CCc3ccccc3C2)c(Br)c1	76*	59	.	11	.
Cc1nc(-c2nnc(SCC(=O)Nc3ccc(Cl)cc3)n2C)cs1	-15	-19	.	7	.
Cc1[nH]c2ccccc2c1CCNC(=O)c1ccc2c(c1[N+](=O)[O-])C(=O)c1ccccc1C2=O	58*	23	95*	18	0
C[C@H](NC(N)=O)C(=O)OCC(=O)NCc1cccs1	9	3	-5	8	0
OC(COc1ccccc1)CN1CCN(CC(O)COc2ccccc2)CC1 (centres undefined)	-3	-6	87*	-6	0
c1ccc(CCc2nc3ccccc3[nH]2)cc1	33	11	11	-13	0
Cn1c(=O)c2c(SCc3cccnc3)nc(CC(C)(C)C)nc2n(C)c1=O	-13	-2	91*	29	0
CCCc1nc(SCc2cccnc2)c2c(=O)n(C)c(=O)n(C)c2n1	13	25	84*	11	0
COc1ccccc1NS(=O)(=O)c1ccc(N/N=C/c2c(C)nn(-c3ccccc3)c2N2CCCC2)c([N+](=O)[O-])c1	-1	-2	100*	66*	0
COc1ccc(CCNC(=O)C(C(=O)c2ccccc2)n2cc(Cl)ccc2=O)cc1OC (centres undefined)	-6	-6	55*	-12	0
CC(C)CC(=O)N1CCN(Cc2ccccc2Cl)CC1	2	-13	.	-6	.
CCCCn1c(=NC(=O)c2ccc3c(c2)OCO3)c(C#N)cc2c(=O)n3cccc(C)c3nc21	.	.	86*	.	0
COc1ccc(/C=C(\C#N)C(=O)Nc2ccccn2)cc1	75*	24	.	-9	.
O=C(NC1=C(Nc2ccc(Cl)cc2)C(=O)c2ccccc2C1=O)c1ccccc1	13	9	78*	5	0
CC(CCCC(C)(C)O)NCc1cn[nH]c1-c1ccc2c(c1)OCO2 (centres undefined)	1	-3	0	-8	0
Cc1cc(C)cc(-n2c3nc4ccccc4nc3c3c(=O)n(Cc4ccco4)cnc32)c1	119*	85	21	-10	0
SMILES	HSF1 activator	HSF1 inhib	L major viab	T cruzi inh	Hsp70 activator
CCOC(=O)/C=C/C(=O)Nc1cccc([N+](=O)[O-])c1	21	11	0	35	0
O=C(CN(C(=O)C1CSC(=O)C1)c1cccc(F)c1)NCc1ccc2c(c1)OCO2 (centres undefined)	6	-5	.	0	.
O=C(O)CN1C(=O)/C(=C/c2ccc(SCc3ccccc3)o2)SC1=S	.	.	-6	.	0
Cc1nc(NC2=NCN(CCc3ccccc3)CN2)nc2c(C)cccc12	.	.	96*	.	0
O=C(CCC(=O)N1CCN(c2ccc(O)cc2)CC1)c1ccc(Br)cc1	91*	40	.	39	.
CCn1cc(C(=O)OCC(=O)c2cc(C)n(-c3ccccc3F)c2C)c(=O)c2ccc(C)nc21	-17	-9	53*	29	0
CCOc1ncccc1C(=O)NNC(=O)c1ccc(NS(=O)(=O)c2cccs2)cc1	-1	-2	.	-2	.
